Sampled rows, rich in hits. Any-hit rate of the full collection: about 3.1%.
OX1R antag-1: antagonists of human orexin 1 receptor (OX1R). inhibition, % at 6.6 µM. OX1R-expressing cells, FRET antagonist read-out. hit rate 1.8% among 330,000; in the data active means inhibition mostly above about 38%, no sharp cut-off; inactive means mostly below about 40%;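 further: 0% = agonist challenge alone and 100% = reference antagonist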
Target sequence (O43613 whole entry, looked up): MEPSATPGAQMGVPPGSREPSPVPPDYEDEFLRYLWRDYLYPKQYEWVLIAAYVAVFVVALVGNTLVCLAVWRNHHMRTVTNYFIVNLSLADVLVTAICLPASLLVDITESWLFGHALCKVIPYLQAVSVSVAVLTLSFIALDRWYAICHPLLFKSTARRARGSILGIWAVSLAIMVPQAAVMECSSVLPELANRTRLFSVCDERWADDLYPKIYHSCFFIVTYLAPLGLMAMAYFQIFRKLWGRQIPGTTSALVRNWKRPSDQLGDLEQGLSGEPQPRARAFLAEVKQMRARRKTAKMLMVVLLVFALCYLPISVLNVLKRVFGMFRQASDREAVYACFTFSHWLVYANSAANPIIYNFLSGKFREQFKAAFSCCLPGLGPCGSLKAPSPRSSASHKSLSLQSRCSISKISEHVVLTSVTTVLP
GalR3 antagonist: GalR3 antagonists in HEK293 cells, primary screen, cell-based, fluorescence readout; HEK293 GalR3-CNG cAMP membrane potential fluorescence; galR3 body fused to GalR1 C-terminus; inhibition, % at 3 µM; hit rate 0.44% among 360,000; AID 651719, 2012;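 active means inhibition above the screen-wide average plus 3 SD, cut at about 13% in these data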;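 further: forskolin and galanin both at EC90 stimulate the cells; cAMP rise reported by CNG channel membrane potential dye signal; 0% = forskolin plus galanin with DMSO and 100% = forskolin alone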
OX1R antag-2: OX1R (HCRTR1) antagonists, primary screen, fluorescence, CHO/OX1R cells, Fluo-8 calcium, orexin A; Orexin/Hypocretin receptor type 1 (Homo sapiens), O43613; Fluo-8 calcium fluorescence; inhibition, % at 5 µM; hit rate 0.43% among 330,000; AID 434989, 2010;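 active means inhibition above its plate's threshold, mean inhibition of all tested compounds on the plate plus 3 SD, cut at about 37% in these data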;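 further: 0% = orexin A challenge wells and 100% = SB-334867-A antagonist wells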
CHO parental Ca: ATP-evoked calcium signal inhibitors, parental CHO, primary screen, counter-screen for OX1R antagonist project, cell-based, fluorescence, Fluo-8 calcium dye. parental CHO-K1, ATP-induced calcium, Fluo-8 fluorescence. inhibition, % at 5.6 µM. hit rate 0.63% among 330,000. AID 463079, 2010;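 active means inhibition above that plate's mean sample inhibition plus 3 SD, cut at about 26% in these data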;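 further: 0% = ATP-challenged DMSO wells and 100% = DMSO wells without ATP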
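Material – parental CHO cells · Reagent – ATP stimulus · Compound – single nominal dose of 5.6 µM per compound · Detection – Fluo-8 fluorescence · Read-out basis – percent inhibition of calcium signal · Controls – ATP-challenged DMSO wells low, unchallenged DMSO wells high · Repeats – no replicates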
GPR7 antag: GPR7 receptor antagonists, primary screen, cell-based, fluorescence, single concentration; Neuropeptides B/W receptor type 1 (Homo sapiens), P48145; GPR7-expressing cells, fluorescence antagonist assay; inhibition, % at 4.4 µM; hit rate 1.1% among 290,000; in the data active means inhibition above about 16%, passing the limit was not always enough;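 further: cells stimulated with the agonist NPW; 0% = agonist with vehicle and 100% = vehicle without agonist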
Target sequence (P48145 whole entry, looked up): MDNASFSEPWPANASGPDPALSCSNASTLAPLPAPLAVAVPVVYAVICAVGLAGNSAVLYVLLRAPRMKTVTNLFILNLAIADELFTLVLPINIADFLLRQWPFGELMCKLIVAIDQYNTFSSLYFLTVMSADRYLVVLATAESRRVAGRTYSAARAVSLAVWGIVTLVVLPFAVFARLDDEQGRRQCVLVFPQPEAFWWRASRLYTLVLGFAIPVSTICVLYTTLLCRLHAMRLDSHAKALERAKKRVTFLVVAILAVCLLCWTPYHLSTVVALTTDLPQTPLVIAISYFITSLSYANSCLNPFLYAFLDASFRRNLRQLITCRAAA
OX1R Ca confirm: OX1R (HCRTR1) antagonists, confirmation, fluorescence, CHO/OX1R cells, Fluo-8 calcium, orexin A; shares compounds with OX1R antag-2; orexin A calcium Fluo-8 fluorescence; inhibition, % at 5 µM; hit rate 38% among 1,100; AID 492963, 2010; in the data active means inhibition above about 29%;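 further: 0% = agonist challenge alone and 100% = reference antagonist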
CHO Ca counter: ATP-evoked calcium inhibition in parental CHO, counter-screen for OX1R antagonist project, cell-based, fluorescence, CHO-K1, triplicate; AID 492965, 2010; hit rate 9.3% among 1,100; ATP-induced calcium, Fluo-8 fluorescence; shares compounds with OX1R antag-2; inhibition, % at 5.6 µM;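 active means inhibition above a per-plate limit, the mean inhibition of that plate's test compounds plus 3 SD, cut at about 25% in these data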;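 further: 0% = ATP challenge with DMSO and 100% = DMSO without ATP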
OX1R HTRF confirm: OX1R (HCRTR1) antagonists, confirmation, cell-based, HTRF; OX1R-expressing cells, HTRF antagonist assay; hit rate 49% among 1,800; shares compounds with OX1R antag-1; inhibition, % at 6.6 µM; in the data active means inhibition above about 55%;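 further: CHO cells expressing OX1R stimulated with orexin A at about EC80; 0% = agonist challenge alone and 100% = reference antagonist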
CHO-K1 HTRF cnt: signal inhibition in parental CHO-K1 cells, counter-screen for OX1R antagonist project, cell-based, HTRF; AID 493232, 2011; hit rate 48% among 1,800; inhibition, % at 6.6 µM; HTRF counterscreen; shares compounds with OX1R antag-1; in the data active means inhibition above about 17%;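 further: 0% = agonist challenge with vehicle and 100% = vehicle alone without agonist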
Starred values were filed as active, the others as inactive; nt = no result shown.

SMILES | OX1R antag-1 | GalR3 antagonist | OX1R antag-2 | CHO parental Ca | GPR7 antag | OX1R Ca confirm | CHO Ca counter | OX1R HTRF confirm | CHO-K1 HTRF cnt
CN(CC(=O)Nc1nc2ccccc2s1)S(=O)(=O)c1ccc(Br)cc1 | 48* | -4 | 69* | 19 | -5 | 8 | 0 | 26 | 7
O=C(Nc1ccccc1)N1CCN(Cc2ccc(Cl)cc2)CC1 | 12 | -3 | -5 | -15 | 7 | nt | nt | nt | nt
COc1ccc2oc(=Nc3cc(F)ccc3F)c(C(N)=O)cc2c1 | 87* | -6 | 27 | 4 | 7 | 43* | 1 | 75* | 11
Cc1coc2cc3oc(=O)ccc3cc12 | 5 | -8 | 106* | -1 | 14 | 2 | 18 | nt | nt
COc1ccccc1CC1CC(=O)N(c2ccc([N+](=O)[O-])cc2)C1=O (configuration not stated) | nt | -8 | nt | nt | nt | nt | nt | nt | nt
O=C(N[C@H](Cc1ccccc1)C(=O)NCc1ccc(OC(F)(F)F)cc1)[C@H]1O[C@@H](n2ccc(=O)[nH]c2=O)[C@H](O)[C@@H]1O | nt | -5 | nt | nt | nt | nt | nt | nt | nt
CCNC(=O)Cc1c(OC)ccc2cc(Br)ccc12 | 4 | -2 | -18 | -9 | 9 | nt | nt | nt | nt
Cc1ccc2nc(SCC(=O)Nc3ccc(C(N)=O)cc3)[nH]c2c1 | 3 | -2 | -12 | 14 | 1 | nt | nt | nt | nt
Cc1cc(C(=O)CN2C(=O)NC3(CCCc4sccc43)C2=O)c(C)n1-c1ccccc1 (configuration not stated) | 85* | -6 | 38* | -10 | -7 | 35* | -10 | 80* | -3
CN(c1ccc(OCC(=O)OCC(=O)Nc2ccc(F)cc2)cc1)S(=O)(=O)c1ccc(Cl)cc1 | 20 | 5 | 3 | -7 | -6 | nt | nt | nt | nt
Cc1ccc(C(c2nnnn2C(C)(C)C)N2CCN(C3CCCC3)CC2)cc1 (configuration not stated) | 12 | -3 | -17 | -24 | -5 | nt | nt | nt | nt
Cc1sc(NC(=O)CN2CCOCC2)nc1-c1ccc2c(c1)CCN2S(=O)(=O)c1ccccc1 | 20 | -7 | 42 | 22 | 6 | 18 | 28* | nt | nt
O=C1c2ccccc2NC(c2c(Cl)cccc2Cl)N1Cc1ccccc1 (configuration not stated) | 82* | -2 | 27 | 12 | -7 | 10 | -2 | 46 | 0
C[C@H](CO)N1C[C@H](C)[C@H](CN(C)C(=O)C2CCCCC2)OCc2cnnn2CCCC1=O | nt | -5 | nt | nt | nt | nt | nt | nt | nt
O=C(NC(Cc1c[nH]c2ccccc12)C(=O)N/N=C/c1ccc(Cl)cc1)c1cccs1 (configuration not stated) | 98* | -7 | 48* | -5 | 2 | 64* | 8 | 81* | -1
CCOC(=O)C1(C)CCN1C(=O)c1cc(-c2ccc(Cl)cc2)oc1C (configuration not stated) | nt | -8 | nt | nt | nt | nt | nt | nt | nt
COc1cccc(-c2nc(CS(=O)(=O)CC(=O)Nc3cc(OC)ccc3OC)c(C)o2)c1 | 78* | -5 | 33 | -17 | 0 | 23 | -9 | 85* | 6
CC1(C(=O)NS(=O)(=O)c2ccc(F)cc2F)CCN1C(=O)CC1CCCC1 (configuration not stated) | nt | -4 | nt | nt | nt | nt | nt | nt | nt
COc1ccc(NC(=O)c2ccc(NCC3CCCO3)c([N+](=O)[O-])c2)cc1 (configuration not stated) | 77* | -5 | 5 | 0 | -4 | nt | nt | 29 | 18*
CCOc1ccc2nc(NC(=O)C3CCCN(S(=O)(=O)c4cccs4)C3)sc2c1 (configuration not stated) | 84* | -6 | 52* | -15 | -16 | 36* | -9 | 62* | 8
COc1ccccc1CCC(=O)OCC(=O)c1c(N)n(CC(C)C)c(=O)n(C)c1=O | 49* | -4 | 24 | 18 | nt | 40* | 21 | 20 | 2
Cc1cccc(NC(=S)NC(C)C(c2cccs2)N2CCN(C)CC2)c1C (configuration not stated) | 4 | -4 | -26 | -13 | -8 | nt | nt | nt | nt
CC(C)=NOCC(=O)Nn1c(COc2ccccc2)nc2ccccc2c1=O | 12 | -6 | -6 | -13 | -10 | nt | nt | nt | nt
Cc1ccc(C(=O)N2CCC(Cc3ccccc3)CC2)cc1[N+](=O)[O-] | 29 | -3 | 28 | 11 | 3 | 17 | -3 | nt | nt
O=C(COC(=O)c1cc(-c2ccc(Cl)s2)nc2ccccc12)NCc1ccco1 | 56* | 5 | 31 | -15 | 8 | 23 | -1 | 74* | 5
SMILES | OX1R antag-1 | GalR3 antagonist | OX1R antag-2 | CHO parental Ca | GPR7 antag | OX1R Ca confirm | CHO Ca counter | OX1R HTRF confirm | CHO-K1 HTRF cnt
Nc1c(C(=O)c2ccc(Br)s2)oc2ccccc12 | 77* | -5 | 27 | -24 | -16 | 15 | -2 | 57* | 5
CN(C)C1(CNC(=O)C2CCN(S(=O)(=O)c3cc(Cl)ccc3Cl)CC2)CCCCC1 | 4 | -5 | -26 | -7 | 0 | nt | nt | nt | nt
CS(=O)(=O)c1ccc(C(=O)Nc2cccc(-c3nc4ccccc4[nH]3)c2)cc1 | 72* | 1 | 29 | -9 | -15 | 21 | -5 | 63* | 8
COc1ccc(OC)c(NC(=O)c2cc(OC(C)=O)cc(C(=O)Nc3cc(OC)ccc3OC)c2)c1 | 85* | -8 | 39 | -10 | -19 | 54* | -2 | 85* | 5
Cc1cc(SCC(=O)OC(C)C(=O)N(C)c2ccccc2)nc2ccccc12 (configuration not stated) | 38* | -1 | 48* | -26 | nt | 15 | 1 | 61* | 0
Cc1cccc(/C=N/NC(=O)c2cc3c(s2)-c2ccccc2CC3)c1 | 87* | 1 | 81* | -15 | -3 | 92* | -9 | 85* | 0
Cc1ccccc1NC(=O)C1CCCN1S(=O)(=O)c1ccccc1C(F)(F)F (configuration not stated) | 81* | 4 | 66* | -15 | nt | 55* | -8 | 94* | -1
CS(=O)(=O)N1CCCCC1c1cc(C(=O)Nc2cccc3c2CCCC3)no1 (configuration not stated) | nt | -4 | nt | nt | nt | nt | nt | nt | nt
Cc1ccc(NC(=O)COC(=O)c2cccc(S(=O)(=O)N3CCCCCC3)c2)cc1 | nt | -4 | nt | nt | nt | nt | nt | nt | nt
Cc1ccc([C@@H]2CC=C(C(=O)O)[C@H](c3cccc(F)c3)N2S(=O)(=O)c2ccccc2C)cc1 | 71* | -6 | 50* | -14 | nt | 26 | -3 | 86* | 4
Cc1nc(NCc2ccco2)c2cn[nH]c2n1 | nt | -6 | nt | nt | nt | nt | nt | nt | nt
CCOC(=O)C1C(=O)C=C(c2ccc(C)cc2)CC1c1ccccc1 (configuration not stated) | 28 | -4 | -45 | -17 | -5 | nt | nt | nt | nt

Screening data from PubChem.
